The source made the active and inactive calls. The rule behind the calls is not given here.
Columns and labels:
[1] = Octanol-phosphate buffer partition coefficient, log P of the compound at 5 mg after 24 hrs by UV spectroscopic analysis; type: physicochemical
Summary of the method: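 5 mg compound added to 10 mL octanol plus 10 mL phosphate buffer in a stoppered tube. Mixture shaken mechanically 24 h at room temperature, then left 6 h in a separating funnel to equilibrate.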

Mus musculus [2] = test: Neurotoxicity in albino CF-1 mouse assessed as minimum motor impairment at 300 mg/kg, ip after 4 hrs by rotarod test; type: toxicity, organism-based; design: dose 300 mg/kg, route intraperitoneal; conditions: in vivo
Summary of the method: (§1)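 Minimal motor impairment assessed in male CF-1 albino mice (18–25 g) at 0.5 and 4 h after i.p. doses of 30, 100 and 300 mg/kg, given in 0.5% methyl cellulose. Minimum dose toxic in half or more of mice recorded.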

Mus musculus [3] = test: Neurotoxicity in albino CF-1 mouse assessed as minimum motor impairment at 300 mg/kg, ip after 0.5 hrs by rotarod test; type: toxicity, organism-based; design: dose 300 mg/kg, route intraperitoneal; conditions: in vivo; summary of the method: as §1
Mus musculus [4] = test: Anticonvulsant activity in albino CF-1 mouse assessed as protection against 6 Hz psychomotor seizure at 100 mg/kg, ip after 0.5 hrs by minimal clonic seizure test; type: functional
Summary of the method: (§2)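 Male CF-1 albino mice (18–25 g) given compound i.p., suspended in 0.5% methyl cellulose, 100 mg/kg in screen. Four mice per time point challenged at 0.25, 0.5, 1.0, 2.0 and 4.0 h via corneal electrodes (32 mA, 3 s, 6 Hz). Protection = absence of psychomotor seizure (minimal clonic phase, automatistic behaviours). Scored as animals protected/tested.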

Mus musculus [5] = test: Anticonvulsant activity in albino CF-1 mouse assessed as protection against 6 Hz psychomotor seizure at 100 mg/kg, ip after 4 hrs by minimal clonic seizure test; type: functional, organism-based; design: dose 100 mg/kg; summary of the method: as §2
Mus musculus [6] = test: Anticonvulsant activity in albino CF-1 mouse assessed as protection against 6 Hz psychomotor seizure at 100 mg/kg, ip after 2 hrs by minimal clonic seizure test; type: functional; summary of the method: as §2
Mus musculus [7] = test: Anticonvulsant activity in albino CF-1 mouse assessed as protection against 6 Hz psychomotor seizure at 100 mg/kg, ip after 1 hr by minimal clonic seizure test; type: functional; summary of the method: as §2
Mus musculus [8] = test: Anticonvulsant activity in albino CF-1 mouse assessed as protection against 6 Hz psychomotor seizure at 100 mg/kg, ip after 0.25 hrs by minimal clonic seizure test; type: functional; summary of the method: as §2
[9] = Neuroprotective activity in hippocampal slice assessed as protection against NMDA-induced cell death using propidium iodide staining; type: functional, tissue-based; conditions: Hippocampus
Summary of the method: (§3)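 Qualitative primary screen on organotypic hippocampal slice cultures. Cell death induced by NMDA or kainic acid, with or without test compound. Propidium iodide present in all wells; PI fluorescence intensity taken as proportional to cell death.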

[10] = Neuroprotective activity in hippocampal slice assessed as protection against kainic acid-induced cell death using propidium iodide staining; type: functional, tissue-based; conditions: Hippocampus; summary of the method: as §3

| logP at 24 h [1] | Compound | Activity (Mus musculus [2]) | Activity (Mus musculus [3]) | Activity (Mus musculus [4]) | Activity (Mus musculus [5]) | Activity (Mus musculus [6]) | Activity (Mus musculus [7]) | Activity (Mus musculus [8]) | Activity (Mus musculus [4]; route intraperitoneal) [%] | Activity (Mus musculus [8]; route intraperitoneal) [%] | Activity (Mus musculus [6]; route intraperitoneal) [%] | Activity (Mus musculus [7]; route intraperitoneal) [%] | Activity [9] | Activity [10] |
| --- | --- | --- | --- | --- | --- | --- | --- | --- | --- | --- | --- | --- | --- | --- |
| 5.39 | Cc1ccc(Oc2ccc(/C=N/NC(=S)Nc3ccccc3)cc2)cc1 | Non-toxic | Non-toxic |  |  |  |  |  |  |  |  |  |  |  |
| 5.09 | Fc1ccc(Oc2ccc(/C=N/NC(=S)Nc3ccccc3)cc2)cc1 | Non-toxic | Non-toxic | inactive | inactive | inactive | Active | inactive |  |  |  |  |  |  |
| 5.52 | S=C(N/N=C/c1ccc(Oc2ccc3c(c2)OCO3)cc1)Nc1ccc(Br)cc1 | Non-toxic | Non-toxic |  |  |  |  |  |  |  |  |  |  |  |
| 6.03 | Cc1cc(Oc2ccc(/C=N/NC(=S)Nc3ccccc3)cc2)ccc1Cl | Non-toxic | Non-toxic | Active | inactive | inactive | inactive | inactive |  |  |  |  |  |  |
| 6.93 | S=C(N/N=C/c1ccc(Oc2ccc3ccccc3c2)cc1)Nc1ccc(Br)cc1 | Non-toxic | Non-toxic |  |  |  |  |  |  |  |  |  |  |  |
| 5.52 | S=C(N/N=C/c1ccc(Oc2ccc(Cl)cc2)cc1)Nc1ccccc1 | Non-toxic | Non-toxic |  |  |  |  |  |  |  |  |  |  |  |
| 5.97 | Cc1ccc(Oc2ccc(/C=N/NC(=S)Nc3ccc(Cl)cc3)cc2)cc1 | Non-toxic | Non-toxic |  |  |  |  |  |  |  |  |  |  |  |
| 4.9 | S=C(N/N=C/c1ccc(Oc2ccccc2)cc1)Nc1ccccc1 | Non-toxic | Non-toxic |  |  |  |  |  |  |  |  |  |  |  |
| 6.17 | Cc1ccc(Oc2ccc(/C=N/NC(=S)Nc3ccc(Br)cc3)cc2)cc1 | Non-toxic | Non-toxic | Active | inactive | inactive | Active | inactive |  |  |  |  |  |  |
| 6.2 | S=C(N/N=C/c1ccc(Oc2ccc(Cl)cc2)cc1)Nc1ccc(Cl)cc1 | Non-toxic | Non-toxic |  |  |  |  |  |  |  |  |  |  |  |
| 5.09 | Fc1ccc(NC(=S)N/N=C/c2ccc(Oc3ccccc3)cc2)cc1 | Non-toxic | Non-toxic | Active | inactive | inactive | inactive | Active |  |  |  |  |  |  |
| 5.54 | S=C(N/N=C/c1ccc(Oc2ccc3c(c2)OCO3)cc1)Nc1ccc(Cl)cc1 | Non-toxic | Non-toxic |  |  |  |  |  |  |  |  |  |  |  |
| 5.68 | O=[N+]([O-])c1ccc(Oc2ccc(/C=N/NC(=S)Nc3ccc(Br)cc3)cc2)cc1 | Non-toxic | Non-toxic |  |  |  |  |  |  |  |  |  |  |  |
| 4.99 | Fc1ccc(NC(=S)N/N=C/c2ccc(Oc3ccc4c(c3)OCO4)cc2)cc1 | Non-toxic | Non-toxic |  |  |  |  |  |  |  |  |  |  |  |
| 6.96 | S=C(N/N=C/c1ccc(Oc2ccc3ccccc3c2)cc1)Nc1ccc(Cl)cc1 | Non-toxic | Non-toxic |  |  |  |  |  |  |  |  |  |  |  |
| 5.88 | Fc1ccc(NC(=S)N/N=C/c2ccc(Oc3ccc(Br)cc3)cc2)cc1 | Non-toxic | Non-toxic | Active | inactive | inactive | inactive | inactive |  |  |  |  |  |  |
| 4.8 | S=C(N/N=C/c1ccc(Oc2ccc3c(c2)OCO3)cc1)Nc1ccccc1 | Non-toxic | Non-toxic |  |  |  |  |  |  |  |  |  |  |  |

| logP at 24 h [1] | Compound | Activity (Mus musculus [2]) | Activity (Mus musculus [3]) | Activity (Mus musculus [4]) | Activity (Mus musculus [5]) | Activity (Mus musculus [6]) | Activity (Mus musculus [7]) | Activity (Mus musculus [8]) | Activity (Mus musculus [4]; route intraperitoneal) [%] | Activity (Mus musculus [8]; route intraperitoneal) [%] | Activity (Mus musculus [6]; route intraperitoneal) [%] | Activity (Mus musculus [7]; route intraperitoneal) [%] | Activity [9] | Activity [10] |
| --- | --- | --- | --- | --- | --- | --- | --- | --- | --- | --- | --- | --- | --- | --- |
| 5.48 | Cc1ccc(Oc2ccc(/C=N/NC(=S)Nc3ccc(F)cc3)cc2)cc1 | Non-toxic | Non-toxic |  | inactive | inactive | inactive | Active | 50 |  |  |  |  |  |
| 6.07 | S=C(N/N=C/c1ccc(Oc2ccc3ccccc3c2)cc1)Nc1ccccc1 | Non-toxic | Non-toxic |  |  |  |  |  |  |  |  |  |  |  |
| 5.84 | Fc1ccc(Oc2ccc(/C=N/NC(=S)Nc3ccc(Cl)cc3)cc2)cc1 | Non-toxic | Non-toxic | Active | Active | Active | inactive | Active |  |  |  |  |  |  |
| 6.07 | Cc1cc(Oc2ccc(/C=N/NC(=S)Nc3ccc(F)cc3)cc2)ccc1Cl | Non-toxic | Non-toxic | Active | inactive | inactive | Active | inactive |  |  |  |  |  |  |
| 4.95 | O=[N+]([O-])c1ccc(Oc2ccc(/C=N/NC(=S)Nc3ccccc3)cc2)cc1 | Non-toxic | Non-toxic |  |  |  |  |  |  |  |  |  |  |  |
| 4.89 | O=[N+]([O-])c1ccc(Oc2ccc(/C=N/NC(=S)Nc3ccc(F)cc3)cc2)cc1 | Non-toxic | Non-toxic |  | inactive | inactive | Active | inactive | 50 |  |  |  |  |  |
| 5.19 | Fc1ccc(NC(=S)N/N=C/c2ccc(Oc3ccc(F)cc3)cc2)cc1 | Non-toxic | Non-toxic | Active | inactive | Active | inactive |  |  | 50 |  |  |  |  |
| 6.2 | Fc1ccc(NC(=S)N/N=C/c2ccc(Oc3ccc4ccccc4c3)cc2)cc1 | Non-toxic | Non-toxic | inactive | Active | Active | inactive | inactive |  |  |  |  |  |  |
| 5.82 | Fc1ccc(Oc2ccc(/C=N/NC(=S)Nc3ccc(Br)cc3)cc2)cc1 | Non-toxic | Non-toxic | Active | inactive | Active | Active | inactive |  |  |  |  |  |  |
| 5.62 | S=C(N/N=C/c1ccc(Oc2ccc(Br)cc2)cc1)Nc1ccccc1 | Non-toxic | Non-toxic | Active | inactive | Active | Active | inactive |  |  |  |  |  |  |
| 5.52 | O=[N+]([O-])c1ccc(Oc2ccc(/C=N/NC(=S)Nc3ccc(Cl)cc3)cc2)cc1 | Non-toxic | Non-toxic |  |  |  |  |  |  |  |  |  |  |  |
| 5.64 | S=C(N/N=C/c1ccc(Oc2ccccc2)cc1)Nc1ccc(Cl)cc1 | Non-toxic | Non-toxic |  |  |  |  |  |  |  |  |  |  |  |
| 6.59 | Cc1cc(Oc2ccc(/C=N/NC(=S)Nc3ccc(Cl)cc3)cc2)ccc1Cl | Non-toxic | Non-toxic | Active | inactive |  |  | inactive |  |  | 50 | 50 |  |  |
| 6.24 | S=C(N/N=C/c1ccc(Oc2ccc(Cl)cc2)cc1)Nc1ccc(Br)cc1 | Non-toxic | Non-toxic |  |  |  |  |  |  |  |  |  |  |  |
| 6.37 | S=C(N/N=C/c1ccc(Oc2ccc(Br)cc2)cc1)Nc1ccc(Cl)cc1 | Non-toxic | Non-toxic |  |  |  |  |  |  |  |  |  |  |  |
| 6.38 | S=C(N/N=C/c1ccc(Oc2ccccc2)cc1)Nc1ccc(Br)cc1 | Non-toxic | Non-toxic | Active | inactive | inactive | inactive | inactive |  |  |  |  | inactive | inactive |
